The M2OR odorant receptor database
Numbering of substitutions follows the chain as printed.

Columns and labels:
Details in all cases: stereoisomer not certain
OR5K3 (Homo sapiens) = molecular target: T1, OR5K3 (Homo sapiens) (UniProt A6NET4)
T1 sequence (whole entry): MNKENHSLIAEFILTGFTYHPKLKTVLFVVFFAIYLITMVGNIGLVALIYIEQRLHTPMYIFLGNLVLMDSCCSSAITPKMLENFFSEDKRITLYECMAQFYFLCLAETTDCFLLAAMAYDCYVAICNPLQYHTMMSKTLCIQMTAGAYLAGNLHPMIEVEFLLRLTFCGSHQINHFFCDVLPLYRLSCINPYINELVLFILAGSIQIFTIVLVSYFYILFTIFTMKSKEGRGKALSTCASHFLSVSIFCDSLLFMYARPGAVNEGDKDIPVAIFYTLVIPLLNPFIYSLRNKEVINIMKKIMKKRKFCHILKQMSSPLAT
In short: (§1)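 Each receptor–molecule pair is labelled responsive or non-responsive (inactive) according to whether the original authors judged the measured signal statistically different from baseline. The data were taken from the main text and supplementary material of published papers and checked for typos and inconsistencies. Assay methods differed by source, with transient luciferase assays in mammalian cell lines being common.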

OR5K4 (Homo sapiens) = molecular target: T2, OR5K4 (Homo sapiens) (UniProt A6NMS3)
T2 sequence (whole entry): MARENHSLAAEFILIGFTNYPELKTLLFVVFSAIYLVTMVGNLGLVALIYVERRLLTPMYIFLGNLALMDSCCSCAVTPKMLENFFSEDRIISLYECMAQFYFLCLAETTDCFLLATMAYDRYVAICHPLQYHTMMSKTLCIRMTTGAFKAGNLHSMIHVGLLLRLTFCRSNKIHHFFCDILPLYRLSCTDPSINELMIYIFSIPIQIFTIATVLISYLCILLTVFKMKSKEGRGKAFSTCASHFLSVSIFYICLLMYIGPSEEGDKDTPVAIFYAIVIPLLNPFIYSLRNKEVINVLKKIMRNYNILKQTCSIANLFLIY
In short: as §1

OR5L1 (Homo sapiens) = molecular target: T3, OR5L1 (Homo sapiens) (UniProt Q8NGL2)
T3 sequence (whole entry): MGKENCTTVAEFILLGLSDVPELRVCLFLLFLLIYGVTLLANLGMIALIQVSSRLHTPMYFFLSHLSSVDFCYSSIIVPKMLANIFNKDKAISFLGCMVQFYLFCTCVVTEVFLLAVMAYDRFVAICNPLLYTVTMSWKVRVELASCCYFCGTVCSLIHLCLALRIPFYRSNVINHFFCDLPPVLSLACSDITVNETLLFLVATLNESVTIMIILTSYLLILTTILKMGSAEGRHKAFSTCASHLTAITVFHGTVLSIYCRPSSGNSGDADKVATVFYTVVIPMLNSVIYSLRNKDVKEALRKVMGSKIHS
In short: as §1

OR5L2 (Homo sapiens) = molecular target: T4, OR5L2 (Homo sapiens) (UniProt Q8NGL0)
T4 sequence (whole entry): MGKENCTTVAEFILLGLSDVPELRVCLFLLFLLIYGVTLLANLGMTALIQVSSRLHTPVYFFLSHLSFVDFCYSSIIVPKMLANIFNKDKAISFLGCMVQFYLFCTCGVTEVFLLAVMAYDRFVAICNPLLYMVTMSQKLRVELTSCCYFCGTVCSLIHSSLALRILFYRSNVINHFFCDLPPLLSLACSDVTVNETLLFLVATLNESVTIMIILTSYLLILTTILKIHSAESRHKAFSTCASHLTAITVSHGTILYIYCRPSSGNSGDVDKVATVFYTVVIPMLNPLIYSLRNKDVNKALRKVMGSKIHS
In short: as §1

OR5M1 (Homo sapiens) = molecular target: T5, OR5M1 (Homo sapiens) (UniProt Q8NGP8)
T5 sequence (whole entry): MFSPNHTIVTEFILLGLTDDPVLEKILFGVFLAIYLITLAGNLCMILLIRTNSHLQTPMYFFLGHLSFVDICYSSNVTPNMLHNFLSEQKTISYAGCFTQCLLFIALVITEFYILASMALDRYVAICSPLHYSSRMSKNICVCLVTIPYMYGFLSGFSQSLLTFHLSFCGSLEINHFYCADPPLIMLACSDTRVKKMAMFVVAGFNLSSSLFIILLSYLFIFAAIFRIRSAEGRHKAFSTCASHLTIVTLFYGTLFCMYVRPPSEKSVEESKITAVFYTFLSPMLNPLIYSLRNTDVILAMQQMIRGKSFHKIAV
In short: as §1

OR5M1 T295R M301I = test system: T6, OR5M1 T295R M301I
T6 sequence (whole entry): T5 sequence (whole entry) with T295R, M301I
In short: as §1

OR5M10 (Homo sapiens) = molecular target: T7, OR5M10 (Homo sapiens) (UniProt Q6IEU7)
T7 sequence (whole entry): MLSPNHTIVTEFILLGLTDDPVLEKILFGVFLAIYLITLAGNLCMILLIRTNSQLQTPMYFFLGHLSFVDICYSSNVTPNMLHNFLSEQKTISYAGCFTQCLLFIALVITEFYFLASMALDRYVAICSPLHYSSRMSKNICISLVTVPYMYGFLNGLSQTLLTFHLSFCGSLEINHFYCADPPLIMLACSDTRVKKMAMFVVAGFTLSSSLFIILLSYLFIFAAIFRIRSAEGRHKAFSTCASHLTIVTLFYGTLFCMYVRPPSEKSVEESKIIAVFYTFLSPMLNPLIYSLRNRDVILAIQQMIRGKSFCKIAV
In short: as §1

OR5M11 (Homo sapiens) = molecular target: T8, OR5M11 (Homo sapiens) (UniProt Q96RB7)
T8 sequence (whole entry): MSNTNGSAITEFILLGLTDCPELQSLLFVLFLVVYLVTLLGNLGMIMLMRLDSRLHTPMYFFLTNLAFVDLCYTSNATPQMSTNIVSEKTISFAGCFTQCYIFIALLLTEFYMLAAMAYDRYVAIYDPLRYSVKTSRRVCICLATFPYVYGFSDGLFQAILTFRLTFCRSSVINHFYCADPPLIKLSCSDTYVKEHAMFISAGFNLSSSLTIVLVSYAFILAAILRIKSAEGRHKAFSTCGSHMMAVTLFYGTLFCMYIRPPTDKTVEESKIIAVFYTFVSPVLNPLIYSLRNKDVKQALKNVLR
In short: as §1

OR5M3 (Homo sapiens) = molecular target: T9, OR5M3 (Homo sapiens) (UniProt Q8NGP4)
T9 sequence (whole entry): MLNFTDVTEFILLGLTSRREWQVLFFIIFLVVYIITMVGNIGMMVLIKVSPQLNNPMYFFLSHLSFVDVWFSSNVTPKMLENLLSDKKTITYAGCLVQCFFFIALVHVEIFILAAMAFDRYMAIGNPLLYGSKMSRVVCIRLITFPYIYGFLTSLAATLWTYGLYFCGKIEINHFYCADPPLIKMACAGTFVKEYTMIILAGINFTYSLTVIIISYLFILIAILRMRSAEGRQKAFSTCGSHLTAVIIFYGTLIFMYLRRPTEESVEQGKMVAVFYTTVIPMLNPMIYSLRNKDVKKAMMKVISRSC
In short: as §1

OR5M3 N3Y A156T = test system: T10, OR5M3 N3Y A156T
T10 sequence (whole entry): T9 sequence (whole entry) with N3Y, A156T
In short: as §1

OR5M8 (Homo sapiens) = molecular target: T11, OR5M8 (Homo sapiens) (UniProt Q8NGP6)
T11 sequence (whole entry): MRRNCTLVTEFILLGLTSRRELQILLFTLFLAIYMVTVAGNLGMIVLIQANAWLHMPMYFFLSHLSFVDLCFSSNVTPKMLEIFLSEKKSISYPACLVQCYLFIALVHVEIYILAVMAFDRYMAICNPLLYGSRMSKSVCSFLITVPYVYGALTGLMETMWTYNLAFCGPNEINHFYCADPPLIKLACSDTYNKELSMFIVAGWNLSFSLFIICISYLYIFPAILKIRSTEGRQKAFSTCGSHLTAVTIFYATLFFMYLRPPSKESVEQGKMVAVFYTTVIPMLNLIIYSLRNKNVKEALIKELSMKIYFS
In short: as §1

OR5M9 (Homo sapiens) = molecular target: T12, OR5M9 (Homo sapiens) (UniProt Q8NGP3)
T12 sequence (whole entry): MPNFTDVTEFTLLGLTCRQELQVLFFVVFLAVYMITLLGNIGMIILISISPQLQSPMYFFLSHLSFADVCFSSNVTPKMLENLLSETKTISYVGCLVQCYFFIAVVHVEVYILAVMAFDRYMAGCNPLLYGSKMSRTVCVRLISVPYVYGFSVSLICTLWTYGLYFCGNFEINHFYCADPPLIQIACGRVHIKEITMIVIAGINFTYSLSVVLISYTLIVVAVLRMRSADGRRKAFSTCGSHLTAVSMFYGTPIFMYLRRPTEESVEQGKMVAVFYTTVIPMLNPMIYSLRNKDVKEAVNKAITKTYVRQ
In short: as §1

OR5MA L2F C311H = test system: T13, OR5MA L2F C311H
T13 sequence (whole entry): T7 sequence (whole entry) with L2F, C311H
In short: as §1

OR5MA L2F Q54H C311H = test system: T14, OR5MA L2F Q54H C311H
T14 sequence (whole entry): T7 sequence (whole entry) with L2F, Q54H, C311H
In short: as §1

OR5P2 (Homo sapiens) = molecular target: T15, OR5P2 (Homo sapiens) (UniProt Q8WZ92)
T15 sequence (whole entry): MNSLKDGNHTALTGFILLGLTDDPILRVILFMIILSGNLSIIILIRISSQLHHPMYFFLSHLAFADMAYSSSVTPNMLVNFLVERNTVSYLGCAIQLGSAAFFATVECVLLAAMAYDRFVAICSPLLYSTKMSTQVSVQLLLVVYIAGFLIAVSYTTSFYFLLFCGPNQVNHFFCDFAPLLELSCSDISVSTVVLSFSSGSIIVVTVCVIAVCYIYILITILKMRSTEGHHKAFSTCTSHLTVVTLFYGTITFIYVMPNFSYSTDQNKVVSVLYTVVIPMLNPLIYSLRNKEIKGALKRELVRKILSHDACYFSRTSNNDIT
In short: as §1

OR5P3 (Homo sapiens) = molecular target: T16, OR5P3 (Homo sapiens) (UniProt Q8WZ94)
T16 sequence (whole entry): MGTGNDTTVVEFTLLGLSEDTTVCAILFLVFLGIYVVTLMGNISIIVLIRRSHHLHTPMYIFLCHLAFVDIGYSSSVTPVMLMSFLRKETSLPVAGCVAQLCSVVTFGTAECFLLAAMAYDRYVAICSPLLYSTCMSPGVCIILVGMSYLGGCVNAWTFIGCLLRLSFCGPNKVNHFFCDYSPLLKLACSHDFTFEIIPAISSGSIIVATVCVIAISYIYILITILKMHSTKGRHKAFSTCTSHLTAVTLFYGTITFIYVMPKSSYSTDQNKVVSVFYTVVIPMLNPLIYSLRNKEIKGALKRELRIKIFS
In short: as §1

OR5P3 L301R = test system: T17, OR5P3 L301R
T17 sequence (whole entry): T16 sequence (whole entry) with L301R
In short: as §1

OR5R1 C122R S128G F184L = test system: T18, OR5R1 C122R S128G F184L
T18 sequence (whole entry): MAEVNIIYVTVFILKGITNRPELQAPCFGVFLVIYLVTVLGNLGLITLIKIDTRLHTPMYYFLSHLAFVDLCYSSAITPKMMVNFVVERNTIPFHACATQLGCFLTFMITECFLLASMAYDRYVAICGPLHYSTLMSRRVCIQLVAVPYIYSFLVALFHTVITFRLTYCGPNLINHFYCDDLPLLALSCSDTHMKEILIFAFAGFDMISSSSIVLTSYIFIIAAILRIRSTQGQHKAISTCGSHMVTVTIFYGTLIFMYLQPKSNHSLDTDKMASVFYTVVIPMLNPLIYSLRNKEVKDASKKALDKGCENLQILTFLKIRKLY
In short: as §1

OR5T1 (Homo sapiens) = molecular target: T19, OR5T1 (Homo sapiens) (UniProt Q8NG75)
T19 sequence (whole entry): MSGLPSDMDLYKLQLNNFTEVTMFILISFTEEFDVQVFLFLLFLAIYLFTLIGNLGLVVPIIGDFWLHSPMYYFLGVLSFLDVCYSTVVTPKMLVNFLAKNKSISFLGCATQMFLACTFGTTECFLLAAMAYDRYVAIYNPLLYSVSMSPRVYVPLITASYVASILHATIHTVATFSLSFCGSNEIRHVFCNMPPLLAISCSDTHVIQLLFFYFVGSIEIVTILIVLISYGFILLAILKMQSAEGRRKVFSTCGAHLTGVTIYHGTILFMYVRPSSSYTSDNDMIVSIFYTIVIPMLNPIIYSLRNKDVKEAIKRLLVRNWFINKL
In short: as §1

OR5T2 (Homo sapiens) = molecular target: T20, OR5T2 (Homo sapiens) (UniProt Q8NGG2)
T20 sequence (whole entry): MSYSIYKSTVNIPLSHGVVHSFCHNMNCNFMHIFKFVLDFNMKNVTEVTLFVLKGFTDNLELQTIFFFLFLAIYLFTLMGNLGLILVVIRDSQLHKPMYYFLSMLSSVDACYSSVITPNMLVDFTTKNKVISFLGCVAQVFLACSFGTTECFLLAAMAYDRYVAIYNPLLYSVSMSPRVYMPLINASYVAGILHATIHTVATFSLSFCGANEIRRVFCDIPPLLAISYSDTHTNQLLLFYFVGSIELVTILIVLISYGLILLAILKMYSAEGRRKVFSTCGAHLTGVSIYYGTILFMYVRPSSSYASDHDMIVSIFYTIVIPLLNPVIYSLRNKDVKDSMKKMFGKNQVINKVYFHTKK
In short: as §1

Measured: odorant receptor agonist call;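 also: active if original authors judged signal statistically different from baseline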

Cc1cnc(C)c(C)n1
inactive: all assays above

Cc1occc(=O)c1O
inactive: OR5M3 (Homo sapiens)

CC(=O)c1c(C)c([N+](=O)[O-])c(C(C)(C)C)c([N+](=O)[O-])c1C
not listed: OR5L2 (Homo sapiens) | OR5M1 T295R M301I | OR5M3 N3Y A156T | OR5MA L2F C311H | OR5MA L2F Q54H C311H | OR5P3 L301R | OR5R1 C122R S128G F184L
inactive: all other assays above
